# CHO parental Ca: ATP-evoked calcium signal inhibitors, parental CHO, primary screen, counter-screen for OX1R antagonist project, cell-based, fluorescence, Fluo-8 calcium dye; parental CHO-K1, ATP-induced calcium, Fluo-8 fluorescence; inhibition, % at 5.6 µM; 330,000 compounds, 0.63% hits;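 active = inhibition above that plate's mean sample inhibition plus 3 SD, cut at about 26% in these data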;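 also: 0% = ATP-challenged DMSO wells and 100% = DMSO wells without ATP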
#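 Test system: parental CHO cells; detection: calcium-sensitive Fluo-8 fluorescence; evaluation: percent inhibition of calcium signal; also added: ATP as calcium-mobilizing challenge; repeats: one well per compound; control set: ATP-challenged DMSO wells low, unchallenged DMSO wells high; compound: single nominal dose of 5.6 µM per compound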
# OX1R antag-1: antagonists of human orexin 1 receptor (OX1R); OX1R-expressing cells, FRET antagonist read-out; inhibition, % at 6.6 µM; Orexin/Hypocretin receptor type 1 (Homo sapiens), O43613; 330,000 compounds, 1.8% hits; in the data active = inhibition mostly above about 38%, no sharp cut-off; inactive = mostly below about 40%;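 also: 0% = agonist challenge alone and 100% = reference antagonist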
# Target sequence (O43613 whole entry, looked up): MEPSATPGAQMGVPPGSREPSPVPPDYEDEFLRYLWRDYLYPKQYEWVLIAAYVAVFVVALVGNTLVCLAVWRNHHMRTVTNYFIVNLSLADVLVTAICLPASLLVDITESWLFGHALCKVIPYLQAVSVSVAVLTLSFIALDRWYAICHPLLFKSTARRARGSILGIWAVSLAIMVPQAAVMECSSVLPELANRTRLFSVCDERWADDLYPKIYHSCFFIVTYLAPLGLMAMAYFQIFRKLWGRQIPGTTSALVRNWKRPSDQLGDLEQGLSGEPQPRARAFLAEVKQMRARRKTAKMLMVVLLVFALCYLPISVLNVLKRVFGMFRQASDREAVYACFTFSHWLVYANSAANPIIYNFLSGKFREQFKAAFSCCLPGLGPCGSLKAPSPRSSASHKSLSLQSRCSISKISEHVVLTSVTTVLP
# GPR7 antag: GPR7 receptor antagonists, primary screen, cell-based, fluorescence, single concentration. GPR7-expressing cells, fluorescence antagonist assay. Neuropeptides B/W receptor type 1 (Homo sapiens), P48145. AID 1861, 2009. 290,000 compounds, 1.1% hits. inhibition, % at 4.4 µM; in the data active = inhibition above about 16%, passing the limit was not always enough;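 also: cells stimulated with the agonist NPW; 0% = agonist with vehicle and 100% = vehicle without agonist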
# TAAR1 agonist: human TAAR1 agonists, primary screen, Fluo-8 calcium fluorescence, CHO RD-HGA16 cells | Trace amine-associated receptor 1 (Homo sapiens), Q96RJ0 | vehicle wells 0%, saturating PEA agonist 100% | activation, % at 3 µM | 360,000 compounds, 0.99% hits;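 active = activation above the mean activation of all test compounds in the run plus 3 SD, cut at about 38% in these data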
#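 Signal – calcium-sensitive Fluo-8 signal, excitation 470-495, emission 515-575 nm · System – RD-HGA16 (CHO) cells co-expressing Gα16 and hTAAR1 · Incubation – 17-24 h seeding, 75 min 37 °C dye, 30 min RT · Compound dosing – 3 µM single concentration · Repeats – no replicates (n 1)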
# OX1R antag-2: OX1R (HCRTR1) antagonists, primary screen, fluorescence, CHO/OX1R cells, Fluo-8 calcium, orexin A | Orexin/Hypocretin receptor type 1 (Homo sapiens), O43613 | Fluo-8 calcium fluorescence | inhibition, % at 5 µM | 330,000 compounds, 0.43% hits | AID 434989, 2010;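 active = inhibition above its plate's threshold, mean inhibition of all tested compounds on the plate plus 3 SD, cut at about 37% in these data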;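 also: 0% = orexin A challenge wells and 100% = SB-334867-A antagonist wells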
# TAAR1 antag: human TAAR1 antagonists, primary screen, Fluo-8 calcium fluorescence, CHO RD-HGA16 cells | antagonist | inhibition, % at 3 µM | 360,000 compounds, 1.5% hits;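 active = inhibition above a per-plate cutoff, the mean inhibition of test compounds on that plate plus 3 SD, cut at about 49% in these data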;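 also: 0% = DMSO plus EC80 beta-PEA response and 100% = DMSO alone without agonist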
#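 Test system – hTAAR1-expressing CHO RD-HGA16 cells, Gα16-coupled · Reagent – β-PEA at EC80 concentration, post-compound challenge · Compound dosing – 3 µM, single point · Timing – 140 s kinetic read after compound, 140 s after agonist · Detection – Fluo-8 intracellular calcium dye fluorescence, real-time kinetic reads · Control set – DMSO and EC80 PEA controls · Repeats – n of 1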
# TAAR1 nonsel count: nonselective antagonists in TAAR1 counter-screen cells, counter-screen for hTAAR1 antagonist project, cell-based, fluorescence, calcium | shares compounds with TAAR1 antag | counterscreen cell line, antagonist mode | inhibition, % at 3 µM | 2,400 compounds, 77% hits | AID 651780, 2012; in the data active = inhibition above about 22%;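 also: CHO-Ga16 host cells stimulated with ATP at an EC80 level; 0% = agonist EC80 plus vehicle and 100% = vehicle without agonist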
# TAAR1 antag conf: human TAAR1 antagonists, retest of hits, confirmation, cell-based, fluorescence; shares compounds with TAAR1 antag; TAAR1-expressing cells, fluorescence antagonist read-out; 2,400 compounds, 40% hits; inhibition, % at 3 µM; in the data active = inhibition above about 49%;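 also: CHO-Ga16 host cells challenged with agonist PEA near its EC80; 0% = agonist at EC80 plus vehicle and 100% = vehicle with no agonist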
# Ga16 nonsel ag: calcium activation in Ga16-expressing cells, counter-screen for TAAR1 antagonist project, cell-based, fluorescence | shares compounds with TAAR1 antag | agonist counterscreen | activation, % at 3 µM | 2,400 compounds, 18% hits; in the data active = activation above about 12%;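 also: 0% = vehicle wells and 100% = saturating stimulus response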
# TAAR1 ag counter: TAAR1 activation by candidate antagonists – cell-based, fluorescence, counter-screen for TAAR1 antagonist project; shares compounds with TAAR1 antag; hTAAR1 cell line, agonist mode; activation, % at 3 µM; 2,400 compounds, 2% hits; AID 651955, 2012; in the data active = activation above about 37%;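 also: CHO cells stably expressing TAAR1 with calcium dye readout; 0% = DMSO vehicle and 100% = full agonist response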
# * = called active by the depositor; · = no result given. In the library only some 4.5% were active in any assay of this set; here they are far more common.
SMILES,CHO parental Ca,OX1R antag-1,GPR7 antag,TAAR1 agonist,OX1R antag-2,TAAR1 antag,TAAR1 nonsel count,TAAR1 antag conf,Ga16 nonsel ag,TAAR1 ag counter
CN(C)CCNCCCNc1c2ccccc2nc2cccc([N+](=O)[O-])c12,·,·,·,5,·,-9,·,·,·,·
CN(C)S(=O)(=O)c1cccc(NC(=O)COc2ccccc2C(=O)NCc2ccccc2)c1,·,·,·,13,·,63*,25*,47,11,11
Cc1ccc(S(=O)(=O)N(C)[C@H]2C[C@H]3c4[nH]c5c(-c6ccccc6)cccc5c4CCN3C(=O)[C@H]2[C@H](C)O)cc1,·,·,·,3,·,44,·,·,·,·
Cc1ccc(-c2ccc(/C=C3\C(=O)ON=C3c3ccccc3)o2)c([N+](=O)[O-])c1,-7,22,-4,21,3,65*,78*,81*,24*,28
Nc1[nH]c(C(=O)c2ccccc2)c(-c2ccccc2)c1C(=O)NCCc1c[nH]c2ccccc12,·,·,·,8,·,17,·,·,·,·
CN(C)c1cccc2c(S(=O)(=O)NCC3CCN(C(=O)C(=O)c4cccs4)CC3)cccc12,·,·,·,2,·,-20,·,·,·,·
C=CCNc1nc(N)c(C(=C(C#N)C#N)c2ccc(Br)cc2)s1,-9,12,6,9,1,68*,27*,62*,6,15
CCc1nc2c(OCc3ccc(F)c(F)c3)cccn2c1N(C)C(=O)C1CC1,·,·,·,2,·,-20,·,·,·,·
Cc1nn(-c2ccccc2)c(N2CCCC2)c1/C=N/n1cnc2scc(-c3ccccc3)c2c1=O,-25,9,-6,5,-31,54*,28*,39,3,2
CC(=O)Nc1ccc(NC2=C(Cl)C(=O)c3ccccc3C2=O)cc1,·,·,-4,-4,·,65*,40*,47,-3,-6
O=C(Cc1ccc(F)cc1)Nc1nc(-c2ccc(F)c(F)c2)cs1,·,·,9,10,·,74*,34*,45,7,4
COc1ccc(/C=N/NC(=S)NCCc2ccccc2)cc1,-21,1,-13,3,-37,-6,·,·,·,·
CN(C)S(=O)(=O)c1cccc(-c2nn(-c3ccccc3)cc2/C=C2\SC(=S)NC2=O)c1,8,19,-7,3,14,68*,59*,56*,8,0
CCN(CC)c1ccc(NC(=O)/C=C/c2cc(Br)ccc2OC)cc1,-10,50*,2,-1,-19,74*,10,35,6,6
CCCCn1c(SCc2cccc([N+](=O)[O-])c2)nc2ccsc2c1=O,-14,30,3,2,-5,21,·,·,·,·
CC(C)c1cccc(-c2ccc3c(c2)S(=O)(=O)c2cccc(C(=O)NCc4ccccc4)c2C3=O)c1,-6,3,·,7,-11,61*,36*,47,4,2
O=C(C(=O)N1CCCCCC1)c1c[nH]c2ccccc12,·,·,-18,3,·,-10,·,·,·,·
COc1cccc(N(CC(=O)NC2CCCCC2)C(=O)CCC(=O)Nc2nccs2)c1,-12,7,-6,-5,-30,10,·,·,·,·
